Data as given in ChEMBL document CHEMBL1773052, “3-Trifluoromethylquinoxaline N,N'-dioxides as anti-trypanosomatid agents. Identification of optimal anti-T. cruzi agents and mechanism of action studies” (J Med Chem, 2011).
The source made the active and inactive calls. The rule behind the calls is not given here.

What was measured:
Trypanosoma cruzi [1] = assay: Antitrypanosomal activity against Trypanosoma cruzi CL Brener clone infected in Swiss albino mouse assessed as increase of mouse survival days at 50 mg/kg/day, po relative to control; type: functional
Trypanosoma cruzi [2] = assay: Antitrypanosomal activity against Trypanosoma cruzi Y infected in Swiss albino mouse assessed as increase of mouse survival days at 50 mg/kg/day, po relative to control; type: functional
Trypanosoma cruzi [3] = assay: Antitrypanosomal activity against Trypanosoma cruzi CL Brener clone infected in BALB/c mouse assessed as increase of mouse survival days at 50 mg/kg/day, po relative to control; type: functional
Trypanosoma cruzi [4] = assay: Antitrypanosomal activity against Trypanosoma cruzi Y infected in Swiss albino mouse assessed as reduction of microbial antibody level at 50 mg/kg/day, po by Wilconxon test; type: functional, organism-based
Procedure, shortened: (§1)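 Male BALB/c or Swiss albino mice, 30 days old, SPF, infected ip with 10³ blood trypomastigotes (CL Brener or Y). Oral dosing in PBS for 10 days. Controls: 10 mice on PBS; treated groups of 8. Tail-vein parasitemia weekly for 60 days, mortality recorded. Anti-T. cruzi antibodies measured by ELISA, run twice, at 30 and 60 or 90 days post-infection.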

Trypanosoma cruzi [5] = assay: Antitrypanosomal activity against Trypanosoma cruzi CL Brener clone infected in BALB/c mouse assessed as reduction of microbial antibody level at 50 mg/kg/day, po after 90 days by Wilconxon test; type: functional, organism-based; procedure, shortened: as §1
Trypanosoma cruzi [6] = assay: Antitrypanosomal activity against Trypanosoma cruzi CL Brener clone trypomastigotes in parasite infected BALB/c mouse blood assessed as parasite lysis at 250 ug/ml after 24 hrs relative to control; type: functional
Procedure, shortened: (§2)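 Blood from BALB/c mice 7 days post-infection, taken by cardiac puncture into 3.8% sodium citrate (7:3). Compounds dissolved in DMSO, diluted in PBS to 100 or 250 μg/mL. 10 μL mixed with 100 μL infected blood (~10⁶ parasites/mL), in triplicate. Shaken 10 min at RT, held 4 °C for 24 h. Parasites counted by microscopy; gentian violet 250 μg/mL as standard.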

Trypanosoma cruzi [7] = assay: Antitrypanosomal activity against Trypanosoma cruzi Tulahuen 2 epimastigotes assessed as growth inhibition at 25 uM after 5 days relative to control; type: functional; settings: Tulahuen 2, 120 h, read-out: GI
Procedure, shortened: (§3)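 Epimastigotes grown axenically at 28 °C in BHI-tryptose + 5% FBS; a 10-day stationary culture was inoculated to 1 × 10⁶ cells/mL. Drug added from DMSO stock, final DMSO ≤0.4%, vehicle control. A600 read daily. PGI on day 5 corrects for day-0 absorbance, relative to control. […] Three independent experiments.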

Trypanosoma cruzi [8] = assay: Antitrypanosomal activity against Trypanosoma cruzi Tulahuen 2 epimastigotes assessed as growth inhibition after 5 days; type: functional; settings: Tulahuen 2, 120 h, read-out: ID50; procedure, shortened: as §3
Trypanosoma cruzi [9] = assay: Antitrypanosomal activity against Trypanosoma cruzi CL Brener clone epimastigotes assessed as cell death at 25 uM after 2 days by MTT assay relative to control; type: functional
Procedure, shortened: (§4)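 Epimastigotes of each strain taken in exponential growth in BHI-tryptose with 5% FBS, 1 mL per well. Compounds added from DMSO and kept 2 days at 28 °C. Cells washed twice and resuspended in PBS-glucose (5.5 mM), then given 0.4 mg/mL MTT for 4 h at 28 °C. Lysis in SDS-isopropanol, OD read. Triplicate wells, six growth controls. PCyt taken against control, corrected for medium-only wells.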

Trypanosoma cruzi [10] = assay: Antitrypanosomal activity against Trypanosoma cruzi CL Brener clone epimastigotes assessed as cell death after 2 days by MTT assay; type: functional; settings: 48 h, read-out: ID50 (the source's name)
Procedure, shortened: (§5)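 Parasites in exponential growth, in BHI-tryptose + 5% FBS for T. cruzi or RPMI + 5% FBS for L. braziliensis, 28 °C, 24-well plates. Compounds in DMSO; miltefosine in ethanol. 2-day exposure, two PBS-glucose (5.5 mM) washes, then MTT 0.4 mg/mL for 4 h at 28 °C. SDS-isopropanol lysis, OD read. Triplicates, six growth controls.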

Trypanosoma cruzi [11] = assay: Antitrypanosomal activity against Trypanosoma cruzi Y epimastigotes assessed as cell death at 25 uM after 2 days by MTT assay relative to control; type: functional; procedure, shortened: as §4
Trypanosoma cruzi [12] = assay: Antitrypanosomal activity against Trypanosoma cruzi Y epimastigotes assessed as cell death after 2 days by MTT assay; type: functional; settings: 48 h, read-out: ID50 (the source's name); procedure, shortened: as §5
Trypanosoma cruzi [13] = assay: Antitrypanosomal activity against Trypanosoma cruzi Colombiana epimastigotes assessed as cell death at 25 uM after 2 days by MTT assay relative to control; type: functional; procedure, shortened: as §4
Trypanosoma cruzi [14] = assay: Antitrypanosomal activity against Trypanosoma cruzi Colombiana epimastigotes assessed as cell death after 2 days by MTT assay; type: functional; settings: 48 h, read-out: ID50 (the source's name); procedure, shortened: as §5
Leishmania braziliensis = assay: Antileishmanial activity against Leishmania braziliensis MHOM/BR/00/LTB300 promastigotes assessed as cell death after 2 days by MTT assay; type: functional; settings: MHOM/BR/00/LTB300, 48 h, read-out: ID50 (the source's name); procedure, shortened: as §5
Trypanosoma cruzi [15] = assay: Inhibition of mitochondrial dehydrogenase activity in Trypanosoma cruzi Y epimastigotes at 20 uM up to 120 mins by MTT assay
Procedure, shortened: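 Y-strain epimastigotes, 10⁶ per well in 500 μL medium, treated with 20 μM compound at 28 °C, untreated wells as time-matched controls. At each time point cells counted, then MTT (50 μL of 5 mg/mL in PBS) added for 4 h. Stopped with acidic isopropanol, A570 read. Activity given as percent of untreated control.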

Trypanosoma cruzi [16] = assay: Inhibition of mitochondrial dehydrogenase activity in Trypanosoma cruzi Y epimastigotes assessed as reduction of acetate excretion at 5 uM […] by NMR analysis
Procedure, shortened: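 Y-strain epimastigotes treated 2 days with 5 μM compound, 5 mL then centrifuged at 1500g for 10 min at 4 °C. Parasite-free supernatant stored at −20 °C. Before NMR, 0.3 mL supernatant mixed with 0.1 mL DMF (10 mM, internal standard) and 0.1 mL D₂O. Excreted metabolites compared with parasite-free medium control, expressed relative to DMF. Three experiments.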

Trypanosoma cruzi [17] = assay: Inhibition of mitochondrial dehydrogenase activity in Trypanosoma cruzi Y epimastigotes assessed as reduction of succinate excretion […] by NMR analysis
Trypanosoma cruzi [18] = assay: Antitrypanosomal activity against Trypanosoma cruzi CL Brener clone trypomastigotes in parasite infected BALB/c mouse blood assessed as parasite lysis at 100 ug/ml after 24 hrs relative to control; type: functional; procedure, shortened: as §2
[19] = Cytotoxicity against mouse J774 cells; type: cell-based; settings: read-out: ID50 (the source's name)
[20] = Selectivity index, ratio of ID50 for mouse J774 cells to ID50 for Trypanosoma cruzi Tulahuen 2 epimastigotes; type: toxicity, cell-based; settings: J774 cells versus Trypanosoma cruzi Tulahuen 2 epimastigotes, read-out: Selectivity Index
Salmonella typhimurium [21] = assay: Mutagenic activity in Salmonella Typhimurium TA98 assessed as number of revertants at 0.005 to 15 ug/plate by Ames test in absence of S9 fraction; type: toxicity, organism-based; settings: salmonella enterica subsp. enterica serovar typhimurium
Procedure, shortened: (§6)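 Direct plate incubation with S. typhimurium TA98 on minimal glucose agar. Toxicity to the strain tested first; doses run in triplicate from DMSO solutions, DMSO as negative control. Metabolic activation with 500 μL Aroclor-treated mouse liver S9. Positive controls: 4-nitro-o-phenylenediamine 20.0 μg/plate without S9; 2-aminofluorene 10.0 μg/plate with S9. Revertants counted manually; mutagenic if ≥2-fold the negative control at two consecutive doses.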

Salmonella typhimurium [22] = assay: Mutagenic activity in Salmonella Typhimurium TA98 assessed as number of revertants at 0.005 to 15 ug/plate by Ames test in presence of S9 fraction; type: toxicity, organism-based; settings: salmonella enterica subsp. enterica serovar typhimurium; procedure, shortened: as §6
Trypanosoma cruzi [23] = assay: Antitrypanosomal activity against Trypanosoma cruzi CL Brener clone infected in Swiss albino mouse assessed as increase of mouse survival days at 10 mg/kg/day, po relative to control; type: functional
Trypanosoma cruzi [24] = assay: Antitrypanosomal activity against Trypanosoma cruzi Y infected in Swiss albino mouse assessed as increase of mouse survival days at 10 mg/kg/day, po relative to control; type: functional
Trypanosoma cruzi [25] = assay: Antitrypanosomal activity against Trypanosoma cruzi Y infected in Swiss albino mouse assessed as increase of mouse survival days at 30 mg/kg/day, po relative to control; type: functional
Trypanosoma cruzi [26] = assay: Antitrypanosomal activity against Trypanosoma cruzi CL Brener clone infected in BALB/c mouse assessed as increase of mouse survival days at 10 mg/kg/day, po relative to control; type: functional
Trypanosoma cruzi [27] = assay: Antitrypanosomal activity against Trypanosoma cruzi Y infected in Swiss albino mouse assessed as reduction of parasitemia level at 10 to 30 mg/kg/day, po by ELISA; type: functional, organism-based; procedure, shortened: as §1
Trypanosoma cruzi [28] = assay: Antitrypanosomal activity against Trypanosoma cruzi Y infected in Swiss albino mouse assessed as reduction of microbial antibody level at 10 to 30 mg/kg/day, po by Wilconxon test; type: functional, organism-based; procedure, shortened: as §1
Trypanosoma cruzi [29] = assay: Antitrypanosomal activity against Trypanosoma cruzi CL Brener clone infected in BALB/c mouse assessed as reduction of parasitemia level at 10 mg/kg/day, po by ELISA; type: functional, organism-based; procedure, shortened: as §1
Trypanosoma cruzi [30] = assay: Antitrypanosomal activity against Trypanosoma cruzi CL Brener clone infected in Swiss albino mouse assessed as reduction of parasitemia level at 10 mg/kg/day, po after 55 days by ELISA; type: functional, organism-based; settings: in the assay text read “after 53 days” for “after 55 days”; procedure, shortened: as §1

Structure (SMILES)	survival at 50 mg/kg/day (Trypanosoma cruzi [1]) [%]	Activity (Trypanosoma cruzi [6]) [%]	inhibition of growth at 25 µM (Trypanosoma cruzi [7]) [%]	IC50 (Trypanosoma cruzi [8]) [µM]	Activity (Trypanosoma cruzi [9]) [%]	IC50 (Trypanosoma cruzi [10]) [µM]	Activity (Trypanosoma cruzi [11]) [%]	IC50 (Trypanosoma cruzi [12]) [µM]	Activity (Trypanosoma cruzi [13]) [%]	IC50 (Trypanosoma cruzi [14]) [µM]	IC50 (Leishmania braziliensis) [µM]	inhibition (Trypanosoma cruzi [15])	other results
O=C(Cn1ccnc1[N+](=O)[O-])NCc1ccccc1 [BENZNIDAZOLE]	100	–	–	–	–	–	–	–	–	–	–	–	survival at 50 mg/kg/day (Trypanosoma cruzi [2]): 87.5%; survival at 50 mg/kg/day (Trypanosoma cruzi [3]): 75%; Activity (Trypanosoma cruzi [4]): Active; Activity (Trypanosoma cruzi [5]): inactive
CN(C)c1ccc(C(=C2C=CC(=[N+](C)C)C=C2)c2ccc(N(C)C)cc2)cc1.[Cl-] [GENTIAN VIOLET]	–	100	–	–	–	–	–	–	–	–	–	–	–
Cc1c(C(=O)c2ccccc2)[n+]([O-])c2cc(F)c(F)cc2[n+]1[O-]	–	–	92	4.2	92	16.2	89	18.3	98	4.5	20.4	–	–
COC(=O)c1c(C)[n+]([O-])c2ccccc2[n+]1[O-]	–	–	24	–	59	–	0	–	60	–	> 50	–	–
Cc1c(Sc2ccccc2)[n+]([O-])c2cc(Cl)c(Cl)cc2[n+]1[O-]	–	–	93	6.5	98	< 1	100	2.9	100	1.7	1.4	Active	inhibition (Trypanosoma cruzi [16]): Active; inhibition (Trypanosoma cruzi [17]): Active
O=C(c1ccccc1)c1c(C(F)(F)F)[n+]([O-])c2cc(F)c(F)cc2[n+]1[O-]	100	84	100	0.7	96	1.1	100	1.8	100	–	1.3	Active	Activity (Trypanosoma cruzi [18]): 63%; CC50 [19]: 8 µM; selectivity ratio [20]: 11.4; Activity (Salmonella typhimurium [21]): Non-toxic; Activity (Salmonella typhimurium [22]): Non-toxic; survival at 10 mg/kg/day (Trypanosoma cruzi [23]): 100%; survival at 10 mg/kg/day (Trypanosoma cruzi [24]): 100%; survival at 30 mg/kg/day (Trypanosoma cruzi [25]): 87.5%; survival at 10 mg/kg/day (Trypanosoma cruzi [26]): 100%; Activity (Trypanosoma cruzi [27]): Active; Activity (Trypanosoma cruzi [28]): Active; Activity (Trypanosoma cruzi [29]): Active; Activity (Trypanosoma cruzi [30]): Active
